This note sets out measurements from ChEMBL document CHEMBL1817660, “Synthesis of various 3-nitropropionamides as Mycobacterium tuberculosis isocitrate lyase inhibitor” (Bioorg Med Chem Lett, 2011).

SMILES strings stand for the structures. ≈ marks a conversion by molar mass, not a printed value.

Series [1] has as its system Mycolicibacterium smegmatis. Kind of series: Antimycobacterial activity against active log phase Mycobacterium smegmatis ATCC 14468 by agar dilution method. Type of series: functional. The method, boiled down:
(§1)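 Log-phase cultures (M. tuberculosis H37Rv at OD 600; M. smegmatis ATCC 14468) tested by agar dilution following NCCLS-type MIC procedure, in duplicate. MIC taken as lowest concentration giving complete inhibition of bacterial growth.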

Series [2] has as its system Mycobacterium tuberculosis. Kind of series: Antimycobacterial activity against active log phase Mycobacterium tuberculosis H37Rv by agar dilution method. Type of series: functional. The method, boiled down: as §1
(In general: In agar dilution the substance is mixed into plates at graded concentrations.)

The subject of series [3] is Mycolicibacterium smegmatis. Nature of the series: Antimycobacterial activity against 6-weeks nutrient starved phase cultures of Mycobacterium smegmatis ATCC 14468 treated for 7 days measured after 4 weeks by agar dilution method. Type of series: functional.
The subject of series [4] is Mycobacterium tuberculosis. Kind of series: Antimycobacterial activity against 6-weeks nutrient starved phase cultures of Mycobacterium tuberculosis H37Rv treated for 7 days measured after 4 weeks by agar dilution method. Type of series: functional.
Series [5] concerns the target T1, Isocitrate lyase (Mycobacterium tuberculosis, UniProt P9WKK7).
T1 sequence (P9WKK7 whole entry): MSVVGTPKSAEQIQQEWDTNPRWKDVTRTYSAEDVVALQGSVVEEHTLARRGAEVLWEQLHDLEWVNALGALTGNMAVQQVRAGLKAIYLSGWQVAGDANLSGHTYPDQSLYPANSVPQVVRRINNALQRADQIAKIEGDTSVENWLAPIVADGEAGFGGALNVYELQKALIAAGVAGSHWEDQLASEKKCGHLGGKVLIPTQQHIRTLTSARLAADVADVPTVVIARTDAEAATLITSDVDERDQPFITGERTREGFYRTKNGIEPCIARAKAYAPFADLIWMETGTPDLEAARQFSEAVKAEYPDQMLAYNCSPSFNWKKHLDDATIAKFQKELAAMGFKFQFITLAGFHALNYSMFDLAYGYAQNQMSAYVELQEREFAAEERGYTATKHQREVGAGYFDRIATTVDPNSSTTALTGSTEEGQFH
Kind of series: Inhibition of Mycobacterium tuberculosis isocitrate lyase.

A short description of series [6]: Cytotoxicity against African green monkey Vero cells after 72 hrs by MTT assay. Type of series: cell-based. Particulars: chlorocebus sabaeus. The method, boiled down:
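Vero cells exposed to a single concentration of 62.5 µg/mL for 72 h; viability read by cellular conversion of MTT to formazan (non-radioactive cell proliferation assay).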

Series [7] deals with Mycobacterium tuberculosis. Nature of the series: Ratio of isoniazid MIC to compound MIC for active log phase Mycobacterium tuberculosis H37Rv by agar dilution method. It counts as functional. The method, boiled down: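 MIC by agar dilution, following NCCLS-type guidance, against log-phase M. tuberculosis H37Rv (OD 600), run in duplicate. MIC is the lowest concentration that gives complete inhibition of bacterial growth. The line's ratio is isoniazid MIC divided by compound MIC.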

Series [8] relates to Mycobacterium tuberculosis. Nature of the series: Ratio of MIC for 6-weeks nutrient starved phase cultures of Mycobacterium tuberculosis H37Rv to MIC for active log phase Mycobacterium tuberculosis H37Rv. It counts as functional.
Series [9] is described as follows: Selectivity index, ratio of CC50 for African green monkey Vero cells to MIC for 6-weeks nutrient starved phase cultures of Mycobacterium tuberculosis H37Rv. It counts as functional.

In the case of `O=C(CC[N+](=O)[O-])N1CCN(Cc2ccccc2)CC1`, the MIC (in general, the lowest concentration found to suppress growth) in series [1] was above 180 µM; in series [2], above 180 µM; in series [3], above 180 µM; in series [4], 90.1 µM (≈ 25 µg/mL).
For the compound `Cc1ccnc(NC(=O)CC[N+](=O)[O-])c1`, the minimum inhibitory concentration (MIC) in series [1] is above 239 µM; in series [2] it was 239 µM (≈ 50 µg/mL); in [3], 239 µM (≈ 50 µg/mL); in series [4], 59.8 µM (≈ 12.5 µg/mL).
With `O=C(O)c1cn(C2CC2)c2cc(N3CCNCC3)c(F)cc2c1=O` [CIPROFLOXACIN], the lowest concentration to inhibit growth in series [3] (MIC) was 2.35 µM (≈ 0.779 µg/mL).
On to `CCn1cc(C(=O)O)c(=O)c2cc(F)c(N3CCN(C(=O)CC[N+](=O)[O-])CC3C)c(F)c21` (configuration not stated), for which the minimum inhibitory concentration (MIC) in [1] was determined as 6.91 µM (≈ 3.13 µg/mL); in [2] it was 3.44 µM (≈ 1.56 µg/mL); in series [3] it was 1.72 µM (≈ 0.778 µg/mL); in series [4] it was 1.72 µM (≈ 0.778 µg/mL). The 50% inhibitory concentration (IC50) – broadly, the concentration that gives 50% inhibition – in series [5] is 1.46 µM. In addition, in series [6], the CC50 (as a rule, the concentration giving 50% cytotoxicity) at 72 h is above 138 µM.
As for `COc1c(N2C(C)CN(C(=O)CC[N+](=O)[O-])CC2C)c(F)cc2c(=O)c(C(=O)O)cn(C3CC3)c12` (configuration not stated), the minimum inhibitory concentration (MIC) was determined as 0.08 µM (≈ 0.0392 µg/mL) in series [1], 0.16 µM (≈ 0.0785 µg/mL) in series [2], 0.08 µM (≈ 0.0392 µg/mL) in series [3] and 0.04 µM (≈ 0.0196 µg/mL) in series [4]. In addition, the Ratio in series [7] is 4.5; in series [8], 4. Also, in series [5], the half-maximal inhibitory concentration (IC50) turned out to be 0.1 µM. Besides, in [6], the CC50 at 72 h was above 127 µM. In series [9], the “Selectivity Index” value stood at 3185.
Turning to `CCCN(CCC)C(=O)CC[N+](=O)[O-]`, the MIC in series [1], in series [2], in series [3] and in series [4] was above 247 µM in each case.
As to `COc1ccc(NC(=O)CC[N+](=O)[O-])cc1`, the MIC in series [1] is 112 µM (≈ 25 µg/mL); in [2], 223 µM (≈ 50 µg/mL); in [3], above 223 µM; in series [4], 55.8 µM (≈ 12.5 µg/mL).
`NNC(=O)c1ccncc1` [ISONIAZID]: the MIC in series [1] is 45.6 µM (≈ 6.25 µg/mL); in series [2], 0.72 µM (≈ 0.0987 µg/mL); in series [3], above 365 µM; in [4], above 365 µM. The compound also showed a cytotoxic concentration (CC50) at 72 h in series [6] above 456 µM.
For `O=C(O)CC[N+](=O)[O-]`, the MIC in [1], in series [2], in series [3] and in [4] was above 420 µM each time. Moreover, the half-maximal inhibitory concentration (IC50) in series [5] was 116 µM.
Turning to `O=C(CC[N+](=O)[O-])Nc1ccc(Cl)cn1`, the MIC in series [1] is 218 µM (≈ 50 µg/mL); in series [2], 109 µM (≈ 25 µg/mL); in series [3], 109 µM (≈ 25 µg/mL); in series [4], 54.4 µM (≈ 12.5 µg/mL).
Take `O=C(CC[N+](=O)[O-])Nc1ccc(Cl)cc1`: the MIC worked out at 54.7 µM (≈ 12.5 µg/mL) in [1], 109 µM (≈ 25 µg/mL) in series [2], 13.7 µM (≈ 3.13 µg/mL) in series [3] and 27.3 µM (≈ 6.25 µg/mL) in [4]. In series [5], this compound showed a half-inhibitory concentration (IC50) of 21.3 µM.
In the case of `CCN(CC)C(=O)CC[N+](=O)[O-]`, the MIC in [1] was 287 µM (≈ 50 µg/mL); in series [2], above 287 µM; in series [3] it was above 287 µM; in series [4], above 287 µM.
For the compound `O=C(O)c1cn(C2CC2)c2cc(N3CCN(C(=O)CC[N+](=O)[O-])CC3)c(F)cc2c1=O`, the MIC in series [1] was determined as 0.09 µM (≈ 0.0389 µg/mL); in [2], 1.8 µM (≈ 0.778 µg/mL); in series [3] it was 0.09 µM (≈ 0.0389 µg/mL); in [4], 0.09 µM (≈ 0.0389 µg/mL). In series [5], this compound showed a concentration for half-maximal inhibition (IC50) of 0.12 µM. In series [6], this compound had a 50% cytotoxic concentration (CC50) at 72 h above 145 µM.
`CCn1cc(C(=O)O)c(=O)c2cc(F)c(N3CCN(C(=O)CC[N+](=O)[O-])CC3)cc21`: the minimal inhibitory concentration (MIC) is 7.44 µM (≈ 3.13 µg/mL) in [1], 1.85 µM (≈ 0.778 µg/mL) in series [2], 0.95 µM (≈ 0.399 µg/mL) in series [3] and 0.47 µM (≈ 0.198 µg/mL) in [4]. Besides, 0.2 µM corresponded to half-maximal inhibition in series [5] (IC50). The compound further displayed a 50% cytotoxic concentration (CC50) at 72 h in series [6] above 149 µM.
For the compound `O=C(CC[N+](=O)[O-])Nc1ccc(F)cc1`, the MIC in [1] is 118 µM (≈ 25 µg/mL); in series [2], 118 µM (≈ 25 µg/mL); in [3] it was 236 µM (≈ 50 µg/mL); in series [4], 58.9 µM (≈ 12.5 µg/mL).
Consider `Cc1cc(NC(=O)CC[N+](=O)[O-])ccc1Br`, for which the minimum inhibitory concentration (MIC) in [1] was 87.1 µM (≈ 25 µg/mL); in series [2], 43.5 µM (≈ 12.5 µg/mL); in series [3] it was 43.5 µM (≈ 12.5 µg/mL); in [4], 43.5 µM (≈ 12.5 µg/mL). Further, it took 36.8 µM to reach half-maximal inhibition in series [5] (IC50).
Turning to `O=C(CC[N+](=O)[O-])N1CCN(c2ccccc2)CC1`, the MIC in series [1] is 190 µM (≈ 50 µg/mL); in [2] it was 190 µM (≈ 50 µg/mL); in series [3] it was above 190 µM; in series [4], 47.5 µM (≈ 12.5 µg/mL). In addition, the IC50 in [5] amounted to 41.2 µM.
In the case of `CCN1CCN(C(=O)CC[N+](=O)[O-])CC1`, the MIC in series [1] amounted to 58.1 µM (≈ 12.5 µg/mL); in series [2] it was 58.1 µM (≈ 12.5 µg/mL); in series [3], 116 µM (≈ 25 µg/mL); in series [4], 29 µM (≈ 6.25 µg/mL). In addition, half-maximal inhibition in series [5] (IC50) required 12.6 µM.
For the compound `O=C(CC[N+](=O)[O-])N1CCN(c2cccc(C(F)(F)F)c2)CC1`, the minimal inhibitory concentration (MIC) in series [1] stood at 75.5 µM (≈ 25 µg/mL); in series [2] it was 151 µM (≈ 50 µg/mL); in series [3], 75.5 µM (≈ 25 µg/mL); in series [4], 37.7 µM (≈ 12.5 µg/mL). It took 30.2 µM to reach half-maximal inhibition in series [5] (IC50).
As for `O=C(CC[N+](=O)[O-])Nc1ccccc1`, the MIC is 129 µM (≈ 25 µg/mL) in series [1], 257 µM (≈ 50 µg/mL) in series [2], above 257 µM in series [3] and 64.4 µM (≈ 12.5 µg/mL) in [4].
With `O=C(CC[N+](=O)[O-])N(Cc1ccccc1)Cc1ccccc1`, the MIC in [1] was 168 µM (≈ 50 µg/mL); in [2], above 168 µM; in series [3] it was above 168 µM; in [4], above 168 µM.
On to `Cc1ccc(NC(=O)CC[N+](=O)[O-])c(C)c1`, for which the MIC is 225 µM (≈ 50 µg/mL) in series [1], 225 µM (≈ 50 µg/mL) in series [2], above 225 µM in series [3] and 75 µM (≈ 16.7 µg/mL) in series [4].
On to `Cc1ccc(NC(=O)CC[N+](=O)[O-])cc1`, for which the minimal inhibitory concentration (MIC) is 120 µM (≈ 25 µg/mL) in [1], 240 µM (≈ 50 µg/mL) in series [2], above 240 µM in series [3] and 60 µM (≈ 12.5 µg/mL) in series [4].
On to `O=C(CC[N+](=O)[O-])Nc1ccc(Br)cc1`, for which the minimal inhibitory concentration (MIC) in [1] is 91.5 µM (≈ 25 µg/mL); in [2] it was 183 µM (≈ 50 µg/mL); in series [3], 91.5 µM (≈ 25 µg/mL); in series [4], 45.8 µM (≈ 12.5 µg/mL). Also, the half-inhibitory concentration (IC50) in series [5] was determined as 32.5 µM.
